Experiment [1] deals with Plasmodium falciparum. Kind of experiment: Antimalarial activity as inhibition of chloroquine-resistant Plasmodium falciparum mediated mice (Mus musculus) hemoglobin hydrolysis at 5 mM after 18 hrs. The format is functional. Set-up: scale not given: the % may be the effect or the level left. The method in brief: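 Parasite extract was incubated with native mouse haemoglobin, GSH (10 mM as added) and 0.2 M acetate buffer pH 5.4, with inhibitors added in DMSO, at 37 °C for 18 h. Reactions were stopped with reducing sample buffer and run on SDS-PAGE. Digestion was scored by densitometry of the 14 kDa globin band against a DMSO control, as intensity/mm2 ± SD.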

The test system of experiment [2] is Plasmodium berghei. Kind of experiment: Antimalarial activity as survival at day 4 in Peter's assay against Plasmodium berghei ANKA infected NIH mice (Mus musculus) at 25 mg/kg intraperitoneal dose 2 hrs post infection then daily for 4 days. In kind it is functional. The method in brief: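 NIH mice (18–23 g) were infected i.p. with 10^6 P. berghei-infected erythrocytes. Dosing started 2 h later, i.p. once daily for 4 days, with compounds at 20 mg/kg and chloroquine at 25 mg/kg, from 0.1 M DMSO stocks diluted in 2% saline–Tween 20. Day-4 parasitaemia was read from Giemsa smears as % of untreated control, and survival as % of mice. Analysis used one-way ANOVA and t-tests.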

The test system of experiment [3] is Plasmodium berghei. Kind of experiment: Antimalarial activity as reduced parasitaemia at day 4 in Peter's assay against Plasmodium berghei ANKA infected in NIH mice (Mus musculus) at 25 mg/kg intraperitoneal dose 2 hrs post infection then daily for 4 days. The format is functional. More on the design: scale not given: the % may be the effect or the level left. The method in brief: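 Chloroquine reference arm: NIH mice (18–23 g) were infected i.p. with 10^6 P. berghei-infected red cells and given 25 mg/kg once daily for 4 days, starting 2 h post-infection. Day-4 parasitemia was counted on Giemsa-stained smears, expressed relative to untreated controls, with survival recorded.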

Experiment [4] addresses T1, Histidine-rich protein PFHRP-II (Plasmodium falciparum) (UniProt P05227).
T1 sequence (whole entry): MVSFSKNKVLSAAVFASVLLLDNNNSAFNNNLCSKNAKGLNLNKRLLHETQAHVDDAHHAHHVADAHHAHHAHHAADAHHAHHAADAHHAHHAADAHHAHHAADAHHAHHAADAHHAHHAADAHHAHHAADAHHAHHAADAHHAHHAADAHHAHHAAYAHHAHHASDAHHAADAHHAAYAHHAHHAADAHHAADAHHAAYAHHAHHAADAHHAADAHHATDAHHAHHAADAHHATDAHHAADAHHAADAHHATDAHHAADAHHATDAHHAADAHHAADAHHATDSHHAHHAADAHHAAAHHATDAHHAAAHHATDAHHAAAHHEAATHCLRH
In words: Inhibition of acetate buffer-induced hemozoin formation at 1.25 to 25 mM/well after 48 hrs. The format is functional. More on the design: scale not given: the % may be the effect or the level left. The method in brief:
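Hemin chloride solution (4 mM, in DMSO) was mixed in triplicate with compounds in DMSO at final 1.25–25 per well. Controls were water or DMSO. Reaction was started with 0.2 M acetate buffer pH 4.4 and run at 37 °C for 48 h. Pellets were centrifuged, washed twice with DMSO, dissolved in 0.2 N NaOH, diluted 1:2 in 0.1 N NaOH, and absorbance read at 405 nm.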

In experiment [5] the test system is Plasmodium falciparum. In words: Antimalarial activity as parasite development after 48 hrs against chloroquine-sensitive Plasmodium falciparum W2 by FACS analysis. In kind it is functional, organism-based. Conditions: W2, 48 h, in the assay text read “chloroquine-resistant” for “chloroquine-sensitive”. The method in brief:
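Sorbitol-synchronized ring-stage P. falciparum W2, started at 0.1% parasitemia, grown in RPMI-1640 with 10% human serum under 3% O2/6% CO2/91% N2. Inhibitors were added from 1000× DMSO stocks for 48 h with no medium change. Cells were fixed in 1% formaldehyde/PBS pH 7.4 for 48 h at room temperature, then stained with 1 nM YOYO in 0.1% Triton X-100/PBS. Nucleated erythrocytes were counted by flow cytometry. IC50 came from nonlinear fits of % control parasitemia against concentration, duplicate experiments.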

In experiment [6] the test system is Plasmodium berghei. Kind of experiment: Antimalarial activity as survival in Peter's assay at day 4 against Plasmodium berghei ANKA infected in NIH mice (Mus musculus) at 20 mg/kg intraperitoneal dose 2 hrs post infection then daily over 4 days.
For experiment [7], the system named is Plasmodium berghei. Kind of experiment: Antimalarial activity as reduced parasitaemia at day 4 in Peter's assay against Plasmodium berghei ANKA infected in NIH mice (Mus musculus) at 20 mg/kg intraperitoneal dose 2 hrs post infection then daily over 4 days. In kind it is functional. Set-up: scale not given: the % may be the effect or the level left. The method in brief: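 NIH mice (18–23 g) were infected i.p. with 10^6 P. berghei-infected red cells. Compound was dissolved in DMSO (0.1 M), diluted in 2% saline–Tween 20, and given at 20 mg/kg i.p. once daily for 4 days, starting 2 h after infection. Day-4 parasitemia was read from Giemsa-stained smears as % of untreated controls. Survival was also recorded. Analysis used one-way ANOVA and t-tests.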

A value given as a limit tells only on which side of the number the result lay.

For `CCN(CC)CCCC(C)Nc1ccnc2cc(Cl)ccc12` (stereo not drawn) [CHLOROQUINE], the Activity with Plasmodium falciparum [1] came out at 26.92%; in the experiment with Plasmodium berghei [2], 30 days; in the experiment on Plasmodium berghei [3], 3%; in experiment [4] it was 84.2%.

For the compound `O=S(=O)(/C(Cl)=C/c1ccc(F)cc1)c1ccccc1`, the Activity with Plasmodium falciparum [1] is 52.72%; in experiment [4] it was under 5%. Besides, the IC50 in the experiment on Plasmodium falciparum [5] is over 10000 nM.

With `COc1cc(/C=C(\Cl)S(=O)(=O)c2ccccc2)cc(OC)c1OC`, the Activity (in the experiment on Plasmodium falciparum [1]; in experiment [4]) was under 5% throughout. Moreover, 10000 nM corresponded to half-maximal inhibition with Plasmodium falciparum [5] (IC50).

For `O=S(=O)(/C(Cl)=C/c1ccccc1Cl)c1ccccc1`, the Activity is 65.81% in the experiment on Plasmodium falciparum [1] and under 5% in experiment [4]. In the experiment with Plasmodium falciparum [5], this compound came in with an IC50 of over 10000 nM.

For the compound `O=S(=O)(/C(Cl)=C/c1ccc2ccccc2c1)c1ccccc1`, the Activity in the experiment on Plasmodium falciparum [1] was 84.59%; with Plasmodium berghei [6], 72%; in experiment [4], under 5%; in the experiment with Plasmodium berghei [7], 6.25%. For the same compound, half-maximal inhibition in the experiment with Plasmodium falciparum [5] (IC50) required 58 nM.

Take `COc1ccc(/C=C(\Cl)S(=O)(=O)c2ccccc2)cc1`: the Activity (with Plasmodium falciparum [1]; in experiment [4]) was under 5% in each case. The compound further yielded an IC50 in the experiment with Plasmodium falciparum [5] of 470 nM.

Turning to `O=S(=O)(/C(Cl)=C/c1cc2ccccc2nc1Cl)c1ccccc1`, the Activity with Plasmodium falciparum [1] was 28.49%; in experiment [4] it was under 5%. In the experiment with Plasmodium falciparum [5], the IC50 is 25 nM.

On to `COc1cc(OC)c(OC)cc1/C=C(\Cl)S(=O)(=O)c1ccccc1`, for which the Activity in the experiment with Plasmodium falciparum [1] was 11.07%; in experiment [4] it was under 5%. The IC50 with Plasmodium falciparum [5] was over 10000 nM.

Take `N#Cc1ccc(/C=C(\Cl)S(=O)(=O)c2ccccc2)cc1`: the Activity was 44.73% in the experiment on Plasmodium falciparum [1] and under 5% in experiment [4]. Moreover, the IC50 in the experiment with Plasmodium falciparum [5] is over 10000 nM.

As to `CC(C)CC(=O)N[C@H](C(=O)N[C@H](C(=O)N[C@@H](CC(C)C)[C@@H](O)CC(=O)N[C@@H](C)C(=O)N[C@@H](CC(C)C)[C@@H](O)CC(=O)O)C(C)C)C(C)C` [PEPSTATIN], in the experiment on Plasmodium falciparum [1], the Activity was determined as 93.77%.

Regarding `COc1cc(OC)c(/C=C(\Cl)S(=O)(=O)c2ccccc2)c(OC)c1`, the Activity (with Plasmodium falciparum [1]; in experiment [4]) was under 5% each time. The compound further showed an IC50 in the experiment on Plasmodium falciparum [5] of 10000 nM.

As to `O=S(=O)(/C(Cl)=C/c1ccc(Cl)cc1)c1ccccc1`, the Activity is 74.92% in the experiment on Plasmodium falciparum [1] and under 5% in experiment [4]. The same compound yielded an IC50 with Plasmodium falciparum [5] of 83 nM.

With `O=S(=O)(/C(Cl)=C/c1cccc2ccccc12)c1ccccc1`, the Activity was 76.69% in the experiment on Plasmodium falciparum [1] and under 5% in experiment [4]. In the experiment with Plasmodium falciparum [5], this compound had an IC50 of 75 nM.

On to `O=S(=O)(/C(Cl)=C/c1ccc(Cl)cc1Cl)c1ccccc1`, for which the Activity in the experiment with Plasmodium falciparum [1] was 75.3%; in experiment [4] it was under 5%. This compound returned a 50% inhibitory concentration (IC50) with Plasmodium falciparum [5] of 960 nM.

With `O=[N+]([O-])c1ccc(/C=C(\Cl)S(=O)(=O)c2ccccc2)cc1`, the Activity was 79.19% in the experiment with Plasmodium falciparum [1] and under 5% in experiment [4]. Also, the IC50 with Plasmodium falciparum [5] amounted to 73 nM.

With `O=S(=O)(/C(Cl)=C/c1ccc2c(c1)OCO2)c1ccccc1`, the Activity was 37.34% with Plasmodium falciparum [1] and under 5% in experiment [4]. Further, in the experiment with Plasmodium falciparum [5], the IC50 came to 53 nM.

As to `O=S(=O)(/C(Cl)=C/c1ccccc1)c1ccccc1`, the Activity is 59.33% in the experiment on Plasmodium falciparum [1] and under 5% in experiment [4]. The compound also registered an IC50 in the experiment on Plasmodium falciparum [5] of over 10000 nM.

`O=S(=O)(/C(Cl)=C/c1ccc(Cl)c(Cl)c1)c1ccccc1`: the Activity with Plasmodium falciparum [1] is 95.04%; in the experiment with Plasmodium berghei [6] it was 50%; in experiment [4], under 5%; in the experiment on Plasmodium berghei [7], 13.4%. In the experiment on Plasmodium falciparum [5], the half-maximal inhibitory concentration (IC50) is 59 nM.

In the experiment with Plasmodium falciparum [1], `CC(=O)N[C@@H](CC(C)C)C(=O)N[C@@H](CC(C)C)C(=O)N[C@H](C=O)CCCNC(=N)N` [LEUPEPTIN] came in with an Activity of 89.75%.

These data come from ChEMBL document CHEMBL1137739, “Synthesis of chlorovinyl sulfones as structural analogs of chalcones and their antiplasmodial activities” (Eur J Med Chem, 2009).
